According to ChEMBL document CHEMBL5653631, “A Potent and Selective ULK1 Inhibitor Suppresses Autophagy and Sensitizes Cancer Cells to Nutrient Stress” (iScience, 2018):
Blank lines part the entries; values can stand above or below the compound they belong to.

How the values were obtained:
[1] = target: Serine/threonine-protein kinase ATR (Homo sapiens) (UniProt Q13535); assay: Inhibition of human recombinant ATR at 500 nM in presence of ATP by radiometric assay relative to control
How it was run: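 Panel of 327 recombinant human kinases, each assayed in vitro by radiometric activity assay in duplicate at a single inhibitor concentration per compound, chosen with reference to its ULK1 inhibition. Activity remaining was expressed as percent of vehicle control, and percent inhibition was calculated as 100 minus percent activity remaining.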

[2] = target: T1, Serine/threonine-protein kinase D3 (Homo sapiens) (UniProt O94806); assay: Inhibition of human recombinant PKD3 at 500 nM in presence of ATP by radiometric assay relative to control
T1 sequence (whole entry): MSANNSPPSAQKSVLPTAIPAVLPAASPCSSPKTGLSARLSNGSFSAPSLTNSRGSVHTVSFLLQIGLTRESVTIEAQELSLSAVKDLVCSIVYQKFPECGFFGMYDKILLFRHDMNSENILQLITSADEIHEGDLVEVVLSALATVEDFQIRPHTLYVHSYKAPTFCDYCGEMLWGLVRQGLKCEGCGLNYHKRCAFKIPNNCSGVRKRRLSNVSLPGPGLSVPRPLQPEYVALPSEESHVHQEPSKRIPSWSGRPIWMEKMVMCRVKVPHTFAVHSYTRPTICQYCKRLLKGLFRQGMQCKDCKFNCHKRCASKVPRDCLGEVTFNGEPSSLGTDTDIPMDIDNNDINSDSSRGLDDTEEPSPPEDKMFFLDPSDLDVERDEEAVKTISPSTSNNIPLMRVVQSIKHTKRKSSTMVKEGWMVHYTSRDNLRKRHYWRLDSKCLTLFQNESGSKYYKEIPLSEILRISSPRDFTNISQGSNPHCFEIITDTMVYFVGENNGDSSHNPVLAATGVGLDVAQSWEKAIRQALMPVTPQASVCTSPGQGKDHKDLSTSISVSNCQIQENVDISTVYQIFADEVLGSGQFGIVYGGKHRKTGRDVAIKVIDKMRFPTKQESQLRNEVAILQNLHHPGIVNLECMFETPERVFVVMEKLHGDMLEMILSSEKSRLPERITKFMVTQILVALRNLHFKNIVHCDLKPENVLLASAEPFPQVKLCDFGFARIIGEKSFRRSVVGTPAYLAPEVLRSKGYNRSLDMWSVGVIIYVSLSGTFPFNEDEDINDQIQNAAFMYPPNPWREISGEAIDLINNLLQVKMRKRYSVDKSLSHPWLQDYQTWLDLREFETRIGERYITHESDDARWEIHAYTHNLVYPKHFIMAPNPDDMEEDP

[3] = target: Tyrosine-protein kinase JAK2 (Homo sapiens) (UniProt O60674); assay: Inhibition of human recombinant JAK2 at 15 nM in presence of ATP by radiometric assay relative to control
[4] = target: Serine/threonine-protein kinase 24 (Homo sapiens) (UniProt Q9Y6E0); assay: Inhibition of human recombinant MST3 at 15 nM related to control ULK1
[5] = target: Serine/threonine-protein kinase PLK3 (Homo sapiens) (UniProt Q9H4B4); assay: Inhibition of human recombinant PLK3 at 15 nM related to control ULK1
[6] = target: T2, Serine/threonine-protein kinase TAO2 (Homo sapiens) (UniProt Q9UL54); assay: Inhibition of human recombinant TAO2 at 15 nM related to control ULK1
T2 sequence (whole entry): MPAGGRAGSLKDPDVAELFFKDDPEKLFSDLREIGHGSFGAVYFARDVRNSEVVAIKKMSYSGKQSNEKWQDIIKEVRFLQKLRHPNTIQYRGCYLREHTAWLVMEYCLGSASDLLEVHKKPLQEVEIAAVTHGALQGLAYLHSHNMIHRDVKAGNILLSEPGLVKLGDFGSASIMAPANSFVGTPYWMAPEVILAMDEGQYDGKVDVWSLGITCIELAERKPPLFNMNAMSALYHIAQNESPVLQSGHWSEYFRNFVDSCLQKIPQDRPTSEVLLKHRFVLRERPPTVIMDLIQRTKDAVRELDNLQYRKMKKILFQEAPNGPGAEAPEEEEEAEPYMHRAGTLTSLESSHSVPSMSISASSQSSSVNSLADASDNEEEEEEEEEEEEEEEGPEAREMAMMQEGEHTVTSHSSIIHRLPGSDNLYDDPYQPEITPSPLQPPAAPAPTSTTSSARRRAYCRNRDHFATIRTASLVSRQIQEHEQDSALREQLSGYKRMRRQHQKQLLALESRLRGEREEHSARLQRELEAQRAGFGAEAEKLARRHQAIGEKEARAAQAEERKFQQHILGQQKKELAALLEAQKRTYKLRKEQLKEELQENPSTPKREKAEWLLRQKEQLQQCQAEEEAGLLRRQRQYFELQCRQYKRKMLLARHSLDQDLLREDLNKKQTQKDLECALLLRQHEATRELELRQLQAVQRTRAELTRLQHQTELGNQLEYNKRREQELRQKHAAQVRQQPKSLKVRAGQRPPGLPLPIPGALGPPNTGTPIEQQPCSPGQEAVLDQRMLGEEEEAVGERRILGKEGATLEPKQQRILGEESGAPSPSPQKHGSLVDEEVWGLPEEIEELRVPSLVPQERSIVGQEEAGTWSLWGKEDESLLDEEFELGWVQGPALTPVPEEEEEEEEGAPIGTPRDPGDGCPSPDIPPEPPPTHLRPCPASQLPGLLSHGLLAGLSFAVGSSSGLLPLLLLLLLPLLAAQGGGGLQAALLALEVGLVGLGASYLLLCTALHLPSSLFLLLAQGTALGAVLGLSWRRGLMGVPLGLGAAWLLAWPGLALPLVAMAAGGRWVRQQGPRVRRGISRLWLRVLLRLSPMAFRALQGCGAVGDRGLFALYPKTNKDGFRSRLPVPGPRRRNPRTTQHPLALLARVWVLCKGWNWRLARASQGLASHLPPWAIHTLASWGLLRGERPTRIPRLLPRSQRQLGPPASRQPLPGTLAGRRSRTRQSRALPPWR

[7] = target: Homeodomain-interacting protein kinase 2 (Homo sapiens) (UniProt Q9H2X6); assay: Inhibition of human recombinant HIPK2 at 40 nM related to control ULK1
[8] = target: Non-receptor tyrosine-protein kinase TYK2 (Homo sapiens) (UniProt P29597); assay: Inhibition of human recombinant TYK2 at 40 nM related to control ULK1
Non-receptor tyrosine-protein kinase TYK2 (Homo sapiens), sequence (P29597 whole entry): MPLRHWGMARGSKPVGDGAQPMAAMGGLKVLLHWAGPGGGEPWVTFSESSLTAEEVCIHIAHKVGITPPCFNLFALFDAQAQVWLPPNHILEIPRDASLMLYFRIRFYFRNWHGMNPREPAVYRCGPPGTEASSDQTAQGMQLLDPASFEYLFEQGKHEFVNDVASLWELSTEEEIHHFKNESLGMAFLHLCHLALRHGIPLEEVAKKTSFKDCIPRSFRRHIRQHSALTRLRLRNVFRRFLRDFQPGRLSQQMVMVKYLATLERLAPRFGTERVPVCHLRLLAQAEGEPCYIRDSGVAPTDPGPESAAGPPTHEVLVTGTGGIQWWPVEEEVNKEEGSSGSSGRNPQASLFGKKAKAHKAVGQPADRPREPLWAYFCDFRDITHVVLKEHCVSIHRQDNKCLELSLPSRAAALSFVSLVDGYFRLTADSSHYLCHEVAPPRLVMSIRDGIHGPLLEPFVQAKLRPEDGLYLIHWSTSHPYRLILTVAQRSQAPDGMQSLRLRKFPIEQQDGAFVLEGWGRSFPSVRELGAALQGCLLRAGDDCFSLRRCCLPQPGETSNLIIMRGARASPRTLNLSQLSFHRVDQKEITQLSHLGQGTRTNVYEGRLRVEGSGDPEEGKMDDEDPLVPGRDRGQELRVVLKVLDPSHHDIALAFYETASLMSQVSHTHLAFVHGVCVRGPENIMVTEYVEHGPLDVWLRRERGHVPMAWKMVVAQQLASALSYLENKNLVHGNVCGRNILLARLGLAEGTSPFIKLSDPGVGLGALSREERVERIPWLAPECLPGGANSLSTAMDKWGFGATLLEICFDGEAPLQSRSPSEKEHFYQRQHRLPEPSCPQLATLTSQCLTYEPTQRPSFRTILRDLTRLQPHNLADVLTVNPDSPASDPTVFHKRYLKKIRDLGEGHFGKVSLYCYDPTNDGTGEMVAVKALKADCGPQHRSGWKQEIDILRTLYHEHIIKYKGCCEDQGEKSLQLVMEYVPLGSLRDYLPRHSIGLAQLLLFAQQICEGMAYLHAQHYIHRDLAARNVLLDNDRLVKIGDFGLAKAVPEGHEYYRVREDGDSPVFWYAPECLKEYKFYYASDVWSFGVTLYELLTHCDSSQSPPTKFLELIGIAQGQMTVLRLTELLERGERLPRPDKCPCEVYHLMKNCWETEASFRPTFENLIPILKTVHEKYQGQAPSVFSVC

Homeodomain-interacting protein kinase 2 (Homo sapiens), sequence (Q9H2X6 whole entry, looked up): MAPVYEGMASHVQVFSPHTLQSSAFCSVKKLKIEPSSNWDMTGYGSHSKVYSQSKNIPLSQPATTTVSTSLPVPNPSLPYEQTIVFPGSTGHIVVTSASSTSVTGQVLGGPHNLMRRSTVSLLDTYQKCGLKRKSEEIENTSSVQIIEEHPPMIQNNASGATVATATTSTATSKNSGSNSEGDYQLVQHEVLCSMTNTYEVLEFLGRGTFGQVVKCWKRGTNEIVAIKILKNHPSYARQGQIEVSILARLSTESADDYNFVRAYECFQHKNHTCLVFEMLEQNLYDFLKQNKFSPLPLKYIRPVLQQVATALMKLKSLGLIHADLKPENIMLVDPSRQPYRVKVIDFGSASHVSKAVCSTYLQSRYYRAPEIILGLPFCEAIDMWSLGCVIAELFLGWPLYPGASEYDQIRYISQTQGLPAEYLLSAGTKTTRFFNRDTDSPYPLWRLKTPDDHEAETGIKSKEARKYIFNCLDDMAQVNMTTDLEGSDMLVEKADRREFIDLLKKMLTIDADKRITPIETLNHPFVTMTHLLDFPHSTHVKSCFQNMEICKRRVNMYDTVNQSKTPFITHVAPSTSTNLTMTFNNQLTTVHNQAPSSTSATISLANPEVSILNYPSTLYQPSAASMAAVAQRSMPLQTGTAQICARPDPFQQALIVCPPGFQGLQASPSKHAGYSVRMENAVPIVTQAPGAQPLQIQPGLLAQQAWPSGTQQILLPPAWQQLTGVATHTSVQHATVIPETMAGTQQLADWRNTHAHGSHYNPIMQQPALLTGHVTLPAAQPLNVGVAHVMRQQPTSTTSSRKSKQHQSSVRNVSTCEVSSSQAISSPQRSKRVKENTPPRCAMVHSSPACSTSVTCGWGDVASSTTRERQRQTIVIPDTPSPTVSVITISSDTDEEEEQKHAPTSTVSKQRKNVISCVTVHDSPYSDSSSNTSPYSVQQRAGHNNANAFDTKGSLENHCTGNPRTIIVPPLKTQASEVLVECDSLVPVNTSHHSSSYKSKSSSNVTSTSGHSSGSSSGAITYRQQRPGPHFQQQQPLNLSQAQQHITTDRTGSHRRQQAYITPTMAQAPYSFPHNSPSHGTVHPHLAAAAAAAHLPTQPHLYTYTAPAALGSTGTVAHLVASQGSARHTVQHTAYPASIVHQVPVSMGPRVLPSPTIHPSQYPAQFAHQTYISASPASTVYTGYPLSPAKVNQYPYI
Serine/threonine-protein kinase PLK3 (Homo sapiens), sequence (Q9H4B4 whole entry, looked up): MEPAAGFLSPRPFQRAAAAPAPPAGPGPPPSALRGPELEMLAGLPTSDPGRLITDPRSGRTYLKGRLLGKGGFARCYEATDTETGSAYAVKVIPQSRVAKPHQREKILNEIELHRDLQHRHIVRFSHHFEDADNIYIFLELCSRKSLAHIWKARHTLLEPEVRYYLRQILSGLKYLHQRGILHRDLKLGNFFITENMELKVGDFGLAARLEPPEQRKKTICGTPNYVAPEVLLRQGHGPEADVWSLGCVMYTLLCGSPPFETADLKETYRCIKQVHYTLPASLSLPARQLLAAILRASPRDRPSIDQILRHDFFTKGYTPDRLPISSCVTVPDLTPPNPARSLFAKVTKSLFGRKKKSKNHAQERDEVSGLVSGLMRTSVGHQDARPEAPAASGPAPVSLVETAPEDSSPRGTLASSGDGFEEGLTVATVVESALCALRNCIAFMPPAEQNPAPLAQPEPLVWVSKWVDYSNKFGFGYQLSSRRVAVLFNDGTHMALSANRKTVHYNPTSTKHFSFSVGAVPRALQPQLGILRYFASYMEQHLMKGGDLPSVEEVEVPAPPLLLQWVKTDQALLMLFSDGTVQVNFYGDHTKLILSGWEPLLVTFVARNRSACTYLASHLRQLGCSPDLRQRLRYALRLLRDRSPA
Serine/threonine-protein kinase 24 (Homo sapiens), sequence (Q9Y6E0 whole entry, looked up): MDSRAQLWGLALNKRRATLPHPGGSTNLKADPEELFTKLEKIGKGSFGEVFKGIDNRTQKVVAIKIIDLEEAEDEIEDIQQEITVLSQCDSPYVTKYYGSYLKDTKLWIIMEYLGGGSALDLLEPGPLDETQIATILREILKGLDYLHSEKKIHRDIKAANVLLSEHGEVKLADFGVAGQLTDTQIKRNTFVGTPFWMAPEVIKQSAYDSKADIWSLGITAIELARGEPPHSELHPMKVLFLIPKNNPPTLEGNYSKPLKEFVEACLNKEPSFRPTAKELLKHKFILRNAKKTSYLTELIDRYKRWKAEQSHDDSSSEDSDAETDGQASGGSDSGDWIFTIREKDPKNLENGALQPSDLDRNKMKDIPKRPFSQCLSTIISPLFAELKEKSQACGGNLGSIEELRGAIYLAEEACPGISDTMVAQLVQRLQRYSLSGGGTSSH
Tyrosine-protein kinase JAK2 (Homo sapiens), sequence (O60674 whole entry): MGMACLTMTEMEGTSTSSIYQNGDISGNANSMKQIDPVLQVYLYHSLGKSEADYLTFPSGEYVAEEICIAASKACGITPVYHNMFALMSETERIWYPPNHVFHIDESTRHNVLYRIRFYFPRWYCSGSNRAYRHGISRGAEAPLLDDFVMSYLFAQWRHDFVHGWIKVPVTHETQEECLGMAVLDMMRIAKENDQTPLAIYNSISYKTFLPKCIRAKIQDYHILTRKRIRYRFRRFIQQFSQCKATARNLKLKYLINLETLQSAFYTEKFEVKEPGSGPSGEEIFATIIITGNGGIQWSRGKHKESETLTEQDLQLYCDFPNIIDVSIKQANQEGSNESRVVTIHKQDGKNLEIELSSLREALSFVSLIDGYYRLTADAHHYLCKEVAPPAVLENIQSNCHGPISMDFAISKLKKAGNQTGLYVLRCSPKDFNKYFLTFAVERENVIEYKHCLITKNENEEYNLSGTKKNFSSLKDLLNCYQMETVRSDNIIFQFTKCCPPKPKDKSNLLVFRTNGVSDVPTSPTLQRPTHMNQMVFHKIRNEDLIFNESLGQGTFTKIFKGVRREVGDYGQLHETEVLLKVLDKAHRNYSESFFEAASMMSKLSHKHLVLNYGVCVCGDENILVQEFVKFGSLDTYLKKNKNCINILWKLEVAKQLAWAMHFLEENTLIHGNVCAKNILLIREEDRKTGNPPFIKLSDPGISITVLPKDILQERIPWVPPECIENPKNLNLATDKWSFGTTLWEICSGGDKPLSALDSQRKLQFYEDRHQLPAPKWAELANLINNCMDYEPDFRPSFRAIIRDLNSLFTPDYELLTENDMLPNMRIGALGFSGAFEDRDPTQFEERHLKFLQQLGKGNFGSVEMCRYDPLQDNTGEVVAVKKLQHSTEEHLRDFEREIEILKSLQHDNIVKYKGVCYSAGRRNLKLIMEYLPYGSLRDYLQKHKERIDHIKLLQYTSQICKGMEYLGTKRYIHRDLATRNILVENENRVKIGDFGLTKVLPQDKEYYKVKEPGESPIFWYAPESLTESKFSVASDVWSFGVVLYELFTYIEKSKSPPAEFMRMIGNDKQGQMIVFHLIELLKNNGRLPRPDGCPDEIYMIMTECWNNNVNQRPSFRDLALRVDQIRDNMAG

- inhibition [1]: 0%
- inhibition [2]: 0%
SMILES: CNC(=O)c1ccccc1Oc1nc(Nc2cc(OC)c(OC)c(OC)c2)ncc1Br

- inhibition [3]: 6%
- fold change (FC) [4]: 0
- fold change (FC) [5]: 0.03
- fold change (FC) [6]: 0
SMILES: CC(C)[C@H](NC(=O)c1cc(-c2cnn3cc(-c4ccc(OCCN5CCCCC5)cc4)cnc23)cs1)C(F)(F)F

- fold change (FC) [7]: 0
- fold change (FC) [8]: 0.01
SMILES: O=C(N[C@@H](C1CC1)C(F)(F)F)c1cc(-c2cnn3cc(-c4ccc(F)cc4)cnc23)cs1
